Bioassay records as filed in PubChem.
Compounds with a hit are over-represented: about 1.6% of the library has one in this group of screens.
H9c2 protect – protects H9c2 cardiomyocytes from peroxide injury. H2O2 injury protection, ATPLite, 2 h. protection from H2O2 cell death, % at 20 µM. 360,000 compounds, 0.63% hits;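 active means compounds giving at least 50% protection of heart cells from peroxide-induced death in the single-dose screen, raw or plate-pattern-corrected value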
Neddyl block – cullin neddylation inhibition; P61081+Q13564; TR-FRET cullin neddylation, biochemical; inhibition, % at 25 µM; 360,000 compounds, 0.58% hits; AID 651699; in the data active means inhibition above about 36%
ARFGAP1 inh – rat ARFGAP1 inhibition; AID 651572; inhibition, % at 16.5 µM; Arfgap1-stimulated ARF1 GTP hydrolysis, GDP FP detection; Q62848; 360,000 compounds, 0.26% hits;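 active means inhibition above a per-plate limit, mean inhibition of low control wells plus 3 SD, cut at about 25% in these data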
Target sequence (Q62848 1-136 limits assumed): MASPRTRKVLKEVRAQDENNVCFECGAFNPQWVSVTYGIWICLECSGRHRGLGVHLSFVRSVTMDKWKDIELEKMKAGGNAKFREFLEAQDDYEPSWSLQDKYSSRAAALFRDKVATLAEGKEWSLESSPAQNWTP
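System: truncated rat Arfgap1 GAP domain / Benchmarks: high control wells lacking Arfgap1, low control full reaction with DMSO / Times: compound-enzyme preincubation 20 min, reaction 120 min, detection 60 min, 25 °C / Repeats: one replicate per compound / Also added: human ARF1(Δ1-17)-GTP substrate / Measured by: Tracer-displacement fluorescence polarization with EDTA stop, 620/688 nm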
ASAP1 inh – blocks human ASAP1-stimulated Arf1 GTP hydrolysis; Q9ULH1; GDP FP detection; inhibition, % at 16.5 µM; 360,000 compounds, 0.19% hits; AID 624377; in the data active means inhibition above about 25%
Target sequence (Q9ULH1 325-724 limits assumed): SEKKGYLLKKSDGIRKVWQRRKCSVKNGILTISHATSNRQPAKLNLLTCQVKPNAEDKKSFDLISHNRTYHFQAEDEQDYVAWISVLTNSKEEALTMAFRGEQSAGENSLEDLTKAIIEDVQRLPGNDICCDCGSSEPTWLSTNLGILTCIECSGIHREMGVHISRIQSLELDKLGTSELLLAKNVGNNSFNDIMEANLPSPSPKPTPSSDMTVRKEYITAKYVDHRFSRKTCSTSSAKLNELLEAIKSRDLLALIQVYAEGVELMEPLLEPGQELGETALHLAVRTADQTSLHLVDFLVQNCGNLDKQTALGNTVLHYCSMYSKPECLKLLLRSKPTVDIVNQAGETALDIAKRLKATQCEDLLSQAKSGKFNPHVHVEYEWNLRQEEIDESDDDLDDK
Neddyl conf – cullin neddylation inhibition, confirmation; shares compounds with Neddyl block; TR-FRET cullin neddylation biochemical assay; calls only at 25 µM; 1,800 compounds, 13% hits; AID 652217; in the data active means inhibition above about 40%;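 further: neddylation substrate is the cullin 1 ring ligase complex with SKP2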
Each line names hits and unclear results; the compound was inactive in the other large screens (follow-up assays come after a bar, where shown).

CC(C)n1ncc2c(C(=O)NCC(=O)Nc3ccccc3Br)cc(C3CC3)nc21	Neddyl block 40 (not shown: ARFGAP1 inh, ASAP1 inh)
COC(=O)c1ccccc1NC(=O)N1CCCC1	Neddyl block 46.3 | Neddyl conf inactive
COc1ccc(C(=O)N/N=C/c2sc(N3CCOCC3)nc2-c2ccccc2)cc1OC	Neddyl block 45.3 | Neddyl conf inactive
COCc1[nH]nc2c1C(c1ccc(Br)cc1)N(c1ccc(OC)cc1)C2=O (stereo not drawn)	none (no result: H9c2 protect, Neddyl block)
CCc1cc2c(=O)c(-c3nc4ccccc4n3C)c(COCC(=O)O)oc2cc1OC(=O)C(C)(C)C	none
O=c1c2ccccc2sn1-c1ccccc1	none
N#C/C(=C\c1ccc(O)c(O)c1)S(=O)(=O)c1ccccc1	H9c2 protect 51
CCOC(=O)c1c(CN(CC)CC)oc2ccc(OC)cc12	Neddyl block 37.7 | Neddyl conf inactive
O=C(Nc1ccc2c(c1)C(=O)NC2=O)c1ccc(S(=O)(=O)N2CCCC2)cc1	Neddyl block 37 | Neddyl conf inactive
Cc1c(-c2nc(-c3ccc(C(F)(F)F)cc3)no2)n(C)oc1=O	Neddyl block 42 | Neddyl conf inactive
Cc1cccc(C=NNc2cc(C)c3cccc(C)c3n2)n1	none (no result: H9c2 protect, Neddyl block)
COc1ccc(Br)cc1C(=O)Nc1cccc(NC(=O)c2ccco2)c1	H9c2 protect 63.6
NNC(=O)c1ccc(CSc2cccc3cccnc23)cc1	Neddyl block 43.2 | Neddyl conf active
C#CCNC(=O)c1cc2cccnc2nc1N	none (no result: H9c2 protect, Neddyl block)
COc1cc(C=C2CCCC(=Cc3ccc(OCC4CO4)c(OC)c3)C2=O)ccc1OCC1CO1 (stereo not drawn)	H9c2 protect 81
Cn1c(CCCOc2ccc(Cl)cc2Cl)nnc1SCC(=O)Nc1cccc(F)c1	none
COC(=O)C1=C(C)N(Cc2ccc(Br)cc2)C(=S)NC1c1ccc(OC)cc1 (stereo not drawn)	none (no result: H9c2 protect, Neddyl block)
CC(C)Cn1c2nc3ccccc3nc2c2c(=O)n(CCN3CCOCC3)cnc21	Neddyl block 42.3 | Neddyl conf inactive
C/C=C(\C)C(=O)O[C@H](c1cc2ccc(=O)oc2cc1OC)[C@@H](O)C(C)(C)O	Neddyl block 37 | Neddyl conf inactive
Cc1ccc(/C=C/c2nc3sc(C(=O)O)c(C)c3c(=O)[nH]2)cc1[N+](=O)[O-]	none
O=C(N/N=C/c1ccc(N2CCOCC2)cc1)C1CC1	Neddyl block 42.2 | Neddyl conf inactive
Cn1c(CNC(=O)c2ccc(Cl)cc2)nnc1SCC(=O)Nc1sc2c(c1C#N)CCCC2	none
CCOc1ccc2[nH]c(=O)c(CN(CCO)Cc3nnnn3CCc3ccccc3)cc2c1	Neddyl block 46 | Neddyl conf inactive
COC(=O)c1ccccc1NC(=O)c1ccc2nccnc2c1	H9c2 protect 64.2
COc1cc2c(cc1OC)C(COc1ccc(C(C)C)cc1)NCC2 (stereo not drawn)	Neddyl block 42 | Neddyl conf inactive
CCN(CC)c1ccc(/C=N/NC(=O)c2c(Cl)c(C)nn2C)cc1	Neddyl block 38.2 | Neddyl conf inactive
O=C(CSc1nnc2ccc(-c3ccccc3)nn12)NCC1CCCO1 (stereo not drawn)	Neddyl block 42 | Neddyl conf active
COc1cc(-c2c(C(=O)c3ccccc3)[nH]c(N)c2C(=O)NCCc2c[nH]c3ccccc23)ccc1F	none (no result: H9c2 protect, Neddyl block)
COc1ccc(NC(=S)N(CCc2c(C)[nH]c3ccc(C)cc23)Cc2cccs2)cc1	none
CCN(C(=O)COC(=O)c1oc2ccc(OC)cc2c1C)C1CCCCC1	Neddyl block 51.8
CCCCS(=O)(=O)N1CCCc2nc(C)c(C)cc21	none (no result: H9c2 protect, Neddyl block)
COC(=O)c1[nH]c2cccc(OC)c2c1NC(=O)CCN1CCC(C)CC1	none (not shown: Neddyl block)
COc1ccccc1-c1cn(CC[C@@H]2CC[C@H](NC(=O)C3CCC3)[C@@H](CO)O2)nn1	none (no result: H9c2 protect)
CC1Cc2ccccc2N1C(=O)c1cc2c(=O)n3ccccc3nc2n1C (stereo not drawn)	H9c2 protect 66.1, Neddyl block 48.5 | Neddyl conf active
c1ccc2nc(N3CCCC3)c(N3CCCC3)nc2c1	Neddyl block 46.3
COc1ccccc1N1CCN(C(=O)c2cc3c(=O)n4cccc(C)c4nc3s2)CC1	Neddyl block 49.1 | Neddyl conf active
Clc1cccc(CN2CCc3c([nH]c4ccccc34)C2)c1	Neddyl block 43 | Neddyl conf inactive
O=C1ON=C(c2ccccc2)/C1=C/c1ccc(O)c(O)c1	H9c2 protect 57.6
COCCNC(=S)N1C[C@H]2CON(C)[C@H]2C[C@H]1c1ccccc1Br	none (no result: H9c2 protect, Neddyl block)
O=C(COC(=O)c1cccc(S(=O)(=O)N2CCCC2)c1)Nc1cccc(Br)c1	none
CC1=NC2=CC=CC3=NC(C(Cl)(Cl)Cl)=NC(=N1)N23	none (no result: H9c2 protect, Neddyl block)
Cc1ccc(-c2[nH]nc(N)c2N=Nc2cccc(Cl)c2C)cc1	none
CCCc1c(C(=O)N/N=C/c2ccc(OC)c(OCc3ccccc3)c2)nnn1-c1nonc1N	Neddyl block 42.4 | Neddyl conf inactive
CC(C)Cc1ccc(CN2CCCC(NC(=O)c3cnc4ccccn4c3=O)C2)cc1 (stereo not drawn)	none (not shown: Neddyl block)
COC(=O)c1ccccc1NC1=C/C(=N\S(=O)(=O)c2ccc(C(=O)O)cc2)c2ccccc2C1=O	none (no result: ARFGAP1 inh, ASAP1 inh)
COc1ccc(-c2nc3c(C)cc(Br)cn3c2Cc2cccc(Cl)c2)cc1OC	none
O=C(N/N=C/C=C/c1ccccc1)C1CC1c1ccccc1 (stereo not drawn)	none
CCCN(C)C1CN(Cc2cn(Cc3ccc(C)cc3)nn2)S(=O)(=O)C1 (stereo not drawn)	none (no result: H9c2 protect)
Cc1cc(N)n(-c2nc(-c3cccnc3)nc3ccccc23)n1	H9c2 protect 86.4
O=[N+]([O-])c1ccc(-c2nc(Cl)c3c(n2)CCCC3)o1	none
O=C(CNC(=O)c1ccccc1Br)N/N=C/c1cc(Br)ccc1O	H9c2 protect 74
COc1ccc(-c2cc(-c3ccc(O)cc3)nc(N)c2C#N)cc1OC	H9c2 protect 56.1 (not shown: Neddyl block)
CC1(C)C(O)=C(c2nc3ccccc3[nH]2)C(=N)N1c1ccccc1	Neddyl block 41
N#C/C(=C/c1cn(-c2ccccc2)nc1-c1cccc(S(=O)(=O)N2CCOCC2)c1)C(=O)NCc1ccco1	Neddyl block 41 | Neddyl conf inactive
CCCCCCOc1ccc(/C=N/NC(=O)C2CC2)cc1	none
COC(=O)[C@]12C[C@H](CC(=O)NCc3ccc(OC)c(OC)c3)C(=O)N(Cc3ccc4c(c3)OCO4)C1=C[C@H](COCc1ccccc1)O[C@@H]2C	none (no result: H9c2 protect, Neddyl block)
O=C(NC(=S)Nc1ccc2c(c1)OCCO2)c1ccccc1F	none
CCOc1ccc2[nH]c3ncccc3c(=O)c2c1	Neddyl block 47 | Neddyl conf active
O=C(Nc1ccc(N2CCOCC2)cc1)C1CC1	none
CC(C(N)=O)N1c2cccc3cccc(c23)S1(=O)=O (stereo not drawn)	none
